These results are taken from ChEMBL document CHEMBL4842317, “Discovery of novel 3-hydroxyandrosta-5,7-Diene-17-Carboxylic acid derivatives as anti-inflammatory bowel diseases (IBD) agents” (Eur J Med Chem, 2021).

Data set [1] relates to Mus musculus. The data set can be described thus: Antiinflammatory activity against DSS-induced colitis C57BL/6 mouse assessed as decrease in p-p65 level in colon at 50 mg/kg, ip administered for 7 days by western blot analysis. The following applies: time 7.0 day. It counts as functional, organism-based. A digest of the protocol: (§1)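 Male C57BL/6 mice, 6 weeks old, 5 per group, given 3.5% DSS solution plus daily intraperitoneal drug (100 μL, in saline/castor oil/ethanol/DMSO 70:10:15:5) for 7 days. Colons collected after sacrifice. IL-1β is normalised per milligram of colonic protein. p-IκB-α and p-p65 in colonic protein are measured by Western blot. Bars give mean + SD.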

For data set [2], the system named is RAW264.7. The data set can be described thus: Cytotoxicity against mouse RAW264.7 cells assessed as reduction in cell viability at 3 to 100 uM incubated for 24 hrs by MTT assay. It counts as cell-based. The following applies: raw264.7, 24 h, dose 3-100 µM. A digest of the protocol: (§2)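 RAW 264.7 cells are seeded at 1.0 × 10^4 per well and incubated overnight. Compounds are added at concentrations from 100 μM downward, with or without LPS (100 ng/mL), for 24 h. MTT (0.5 mg/mL) is added for 4 h and the formazan is dissolved in DMSO for the read-out.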

Data set [3] relates to Mus musculus. As to the kind of experiment: Antiinflammatory activity against DSS-induced colitis C57BL/6 mouse model assessed as dispersed CD86-positive cells in colon at 25 to 100 mg/kg, ip administered for 7 days by hematoxylin and eosin staining based microscopic analysis. The class given is functional, organism-based. The following applies: dose 25-100 mg/kg, time 7.0 day. An outline of the steps: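 DSS colitis (3.5% DSS, male C57BL/6 mice, n=5 per group) with 7-day intraperitoneal dosing in saline/castor oil/ethanol/DMSO vehicle. Colons are fixed in formalin, paraffin-embedded and stained with H&E (viewed at 200X). Separately, sections undergo CD86 immunohistochemistry (citrate antigen retrieval, 3% H2O2 block, 1:200 primary and HRP secondary, hematoxylin counterstain) viewed at 400X.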

The subject of data set [4] is RAW264.7. As to the kind of experiment: Antiinflammatory activity against mouse RAW264.7 cells assessed as inhibition of LPS-induced NO production measured after 24 hrs by Griess assay. It counts as functional, cell-based. The following applies: RAW264.7, 24 h. An outline of the steps: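 RAW 264.7 cells (1 × 10^5 cells/mL) are cultured 24 h, stimulated with LPS (100 ng/mL final), and treated with compounds from 100 μM downward for 24 h in DMEM with 10% FBS. Medium nitrite is measured by Griess reaction (sulfanilamide, naphthylethylenediamine, phosphoric acid, 10 min, room temperature, dark). Mean + SD from three independent experiments.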

Data set [5] deals with Mus musculus. The data set can be described thus: Antiinflammatory activity against DSS-induced colitis C57BL/6 mouse assessed as decrease in p-IkB alpha level in colon at 50 mg/kg, ip administered for 7 days by western blot analysis. It counts as functional, organism-based. The following applies: time 7.0 day. A digest of the protocol:
as §1

Data set [6] concerns RAW264.7. As to the kind of experiment: Inhibition of PI3K/Akt signaling in mouse RAW264.7 cells assessed as inhibition of LPS-induced Akt phosphorylation at 1.25 uM in presence of LPS by western blot analysis. The class given is cell-based. An outline of the steps: (§3)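 Lysates of LPS-stimulated RAW 264.7 cells (20–30 μg protein) are run on 10% SDS-PAGE, blotted, blocked with 5% milk, probed overnight at 4 °C (1:5,000), then detected with HRP secondary and ECL. Actin, GAPDH or H3 (nuclear fraction) serve as loading controls, with densitometry ratios. Blots are representative of three independent experiments; mean + SD (n = 3).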

For data set [7], the system named is RAW264.7. The data set can be described thus: Antiinflammatory activity against mouse RAW264.7 cells assessed as decrease in LPS-induced TNF-alpha mRNA expression at 20 uM in presence of LPS by qRT-PCR analysis. The class given is functional, cell-based. An outline of the steps:
(§4)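 RAW 264.7 cells are grown 12 h in six-well plates, then exposed to LPS (100 ng/ml) plus compound for 8 h. Reverse transcription is followed by SYBR Green qPCR with GAPDH as internal control. Relative expression is calculated by 2^-ΔΔCT versus the untreated control. Mean + SD from three independent experiments.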

For data set [8], the system named is Mus musculus. The data set can be described thus: Antiinflammatory activity against DSS-induced colitis C57BL/6 mouse assessed as decrease in IL-1beta level in colon at 25 mg/kg, ip administered for 7 days. The class given is functional, organism-based. The following applies: time 7.0 day. An outline of the steps:
as §1

Data set [9] has as its system Mus musculus. The data set can be described thus: Antiinflammatory activity against DSS-induced colitis C57BL/6 mouse model assessed as attenuation of colon length shortening at 25 mg/kg, ip administered for 7 days. The class given is functional, organism-based. The following applies: time 7.0 day. An outline of the steps:
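Male C57BL/6 mice, 6 weeks old, 5 per group, given 3.5% DSS in drinking solution with intraperitoneal drug in saline/castor oil/ethanol/DMSO (70:10:15:5) daily for 7 days. Colons are photographed after sacrifice by cervical dislocation for gross assessment.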

Data set [10] deals with RAW264.7. The data set can be described thus: Antiinflammatory activity against mouse RAW264.7 cells assessed as inhibition of LPS-induced COX2 mRNA expression incubated for 8 hrs in presence of LPS by qRT-PCR analysis. It counts as functional, cell-based. The following applies: dose 0.31-20 µM. A digest of the protocol:
as §4

Data set [11] relates to RAW264.7. As to the kind of experiment: Inhibition of PI3K/Akt signaling in mouse RAW264.7 cells assessed as inhibition of LPS-induced Akt phosphorylation by measuring increase in Akt level at 1.25 uM in presence of LPS by western blot analysis. It counts as cell-based. An outline of the steps: as §3
Data set [12] relates to Mus musculus. As to the kind of experiment: Antiinflammatory activity against DSS-induced colitis C57BL/6 mouse model assessed as reduction in scores of stool consistency and bleeding at 25 to 100 mg/kg, ip administered for 7 days by immunohistochemistry analysis. It counts as functional, organism-based. The following applies: dose 25-100 mg/kg, time 7.0 day.
The test system of data set [13] is RAW264.7. As to the kind of experiment: Antiinflammatory activity against mouse RAW264.7 cells assessed as decrease in LPS-induced IL-1beta mRNA expression at 20 uM in presence of LPS by qRT-PCR analysis. The class given is functional, cell-based. An outline of the steps: as §4
The test system of data set [14] is RAW264.7. As to the kind of experiment: Antiinflammatory activity against mouse RAW264.7 cells assessed as inhibition of LPS-induced COX2 mRNA expression at 20 uM incubated for 8 hrs in presence of LPS by qRT-PCR analysis. The class given is functional, cell-based. A digest of the protocol: as §4
Data set [15] relates to RAW264.7. The data set can be described thus: Antiinflammatory activity against mouse RAW264.7 cells assessed as inhibition of LPS-induced MCP-1 mRNA expression at 20 uM in presence of LPS by qRT-PCR analysis. The class given is functional, cell-based. An outline of the steps: as §4
For data set [16], the system named is RAW264.7. As to the kind of experiment: Antiinflammatory activity against mouse RAW264.7 cells assessed as decrease in LPS-induced NF-kappB mRNA expression at 20 uM in presence of LPS by qRT-PCR analysis. It counts as functional, cell-based. An outline of the steps:
as §4

For data set [17], the system named is RAW264.7. As to the kind of experiment: Cytotoxicity against mouse RAW264.7 cells assessed as reduction in cell viability at 3 to 100 uM incubated for 24 hrs in presence of LPS by MTT assay. The class given is cell-based. The following applies: raw264.7, 24 h, dose 3-100 µM. A digest of the protocol: as §2
Data set [18] relates to RAW264.7. As to the kind of experiment: Antiinflammatory activity against mouse RAW264.7 cells assessed as decrease in LPS-induced IL-6 mRNA expression at 20 uM in presence of LPS by qRT-PCR analysis. It counts as functional, cell-based. A digest of the protocol: as §4
In data set [19] the test system is RAW264.7. As to the kind of experiment: Antiinflammatory activity against mouse RAW264.7 cells assessed as inhibition of LPS-induced IL-1 beta production measured after 24 hrs in presence of LPS by ELISA. The following applies: dose 0.31-20 µM. It counts as functional, cell-based. An outline of the steps:
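RAW 264.7 cells are seeded at 2 × 10^5 per well, grown 12 h, and given 100 ng/mL LPS with compound at 0.31 to 20 μM for 24 h. Supernatant IL-1β and IL-6 are quantified by ELISA. Mean + SD, n = 3.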

The subject of data set [20] is Mus musculus. As to the kind of experiment: Antiinflammatory activity against DSS-induced colitis C57BL/6 mouse assessed as decrease in IL-1beta level in colon at 50 mg/kg, ip administered for 7 days. The following applies: time 7.0 day. It counts as functional, organism-based. A digest of the protocol:
as §1

The subject of data set [21] is Mus musculus. The data set can be described thus: Antiinflammatory activity against DSS-induced colitis C57BL/6 mouse assessed as decrease in p-IkB alpha level in colon at 25 mg/kg, ip administered for 7 days by western blot analysis. The class given is functional, organism-based. The following applies: time 7.0 day. An outline of the steps:
as §1

Structures are written as SMILES. pIC50: −log10 of the molar value. The source made the active and inactive calls. No cut-off for these calls is given here.

Take `C[C@]12CC[C@H]3[C@@H](CC=C4C[C@@H](O)CC[C@@]43C)[C@@H]1CC[C@@H]2C(=O)n1ccnc1`: the outcome in the data set on Mus musculus [1], in the data set with Mus musculus [3], with Mus musculus [5], in the data set with Mus musculus [8], in the data set with Mus musculus [9] and in the data set with Mus musculus [12] was Active. Besides, the result with RAW264.7 [13], with RAW264.7 [14], in the data set with RAW264.7 [15], in the data set with RAW264.7 [16], in the data set on RAW264.7 [18] and with Mus musculus [20] was Active. Moreover, the result with Mus musculus [21] was Active. Besides, the Activity result in the data set with RAW264.7 [2] is “Non-Toxic”; in the data set with RAW264.7 [10] it was “Dose-Dependent Effect”; in the data set on RAW264.7 [17] it was “Non-Toxic”; with RAW264.7 [19] it was “Dose-Dependent Effect”. Moreover, in the data set on RAW264.7 [4], the pIC50 was 5.18. The inhibition result with RAW264.7 [6] and with RAW264.7 [11] was “Active” in each case. In the data set on RAW264.7 [7], the outcome was inactive.
